# Source: PubChem BioAssay (Sanford-Burnham Center for Chemical Genomics)
# Most compounds without a hit are left out; they make up all but 1.7% or so of the library.
# PABP1 MLLE inh: inhibitors of PABP1 MLLE–PAM2 peptide binding, primary screen, biochemical, fluorescence polarization, FITC-PAM2, GST-MLLE; Polyadenylate-binding protein 1 (Homo sapiens), P11940; inhibition, % at 20 µM; actives 0.36% (n = 360,000); AID 588489, 2011; in the data active means inhibition above about 35%, passing the limit was not always enough;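 further: plate controls were DMSO wells with GST-MLLE for no effect and wells lacking GST-MLLE protein for full effect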
# MT1-MMP act inh: blockers of MT1-MMP proenzyme processing, primary screen, HT1080 RFP-PRO-GFP cells, GFP/RFP fluorescence; Matrix metalloproteinase-14 (Homo sapiens), P50281; GFP/RFP ratio fluorescence, overnight; percent of plate control window, DMSO zero; GFP/RFP ratio change, % at 20 µM; actives 0.061% (n = 360,000);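 active means GFP/RFP ratio change of at least 30% with cell ATP level not reduced by more than half and red fluorescence within 50% of control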
#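 Assay system: HT1080 cells carrying an RFP-PRO-GFP reporter | Dosing: Single dose of 20 µM compound, 1% DMSO final | Incubation: Cells overnight before dosing, compound overnight, 37 °C, 5% CO2 | Evaluation: GFP/RFP fluorescence ratio | Control set: DMSO and RFP-L50D-GFP cell wells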
# eIF4H inh: human eIF4H binding inhibitors, primary screen, translation initiation inhibitor project, biochemical, uHTS, fluorescence polarization. actives 0.94% (n = 290,000). eIF4H fluorescence polarization binding assay. inhibition, % at 35 µM. Eukaryotic translation initiation factor 4H (Homo sapiens), Q15056;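 further: calls also rest on retests at 20 µM and on dose response follow-up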
# PABP FP inh: PABP poly(A) RNA binding inhibitors, primary screen, biochemical, fluorescence polarization, uHTS. AID 2014, 2009. Polyadenylate-binding protein 1 (Homo sapiens), P11940. inhibition, % at 35 µM. actives 1% (n = 290,000);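 further: calls also rest on retests at 20 µM and on dose response follow-up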
# SKN-1 block: suppressors of acrylamide-induced Pgst-4::GFP reporter in worms, primary screen, SKN-1 inhibitor project, whole organism, uHTS, GFP/RFP fluorescence ratio, strain VP596; C. elegans VP596 Pgst-4::GFP/RFP ratio, 24 h; inhibition, % at 21.8 µM; actives 0.49% (n = 360,000); AID 624304, 2012;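 active means interference check ratio from 0.5 to 1.5 plus GFP to RFP signal ratio inhibition reaching or exceeding a fixed threshold, cut at about 30% in these data, passing the limit was not always enough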
# Starred values were filed as active, the others as inactive; ? = inconclusive; . = no result shown; + = active, no number. Unless noted, how the calls were made is not given here.
SMILES,PABP1 MLLE inh,MT1-MMP act inh,eIF4H inh,PABP FP inh,SKN-1 block
O=C(O)c1ccc(-n2c(-c3cc(-c4ccco4)[nH]n3)n[nH]c2=S)cc1,1,-1,87*,61*,8
COc1ccc(OC)c(N2Cc3cc(C)c(C)cc3C2)c1,-22,-14,105*,118,0
O=C(O)c1ccc(S(=O)(=O)N2CCSCC2)cc1,-2,-4,-2,-2,-19
c1cnc2ccc3ncccc3c2c1,-13,-2,11,16,11
O=C(CSc1nccn1-c1cccc(Cl)c1)NO,6,1,-4,2,-2
Cn1cnc([N+](=O)[O-])c1S(=O)(=O)Oc1ccc(Cl)cc1,41*,-2,.,.,9
Clc1ccc(C=Cc2ccccn2)cc1,2,0,.,.,72*
O=C(NCCN1CCOCC1)c1ccc(Cl)c(S(=O)(=O)N2CCOCC2)c1,4,4,4,2,-13
Cc1cc(-n2c(=O)c(C#N)cc3c(=O)n4ccccc4nc32)no1,12,-8,104*,120*,24
CC(=O)N(C)c1ccc(NC(=S)NCC(C)C)cc1,4,0,-4,7,-3
Cc1ccc(-c2csc3ncnc(SCC(=O)NCc4ccc5c(c4)OCO5)c23)cc1,-20,-8,23,13,10
COc1ccccc1OCC(=O)Nc1nnc(-c2ccco2)s1,10,1,96*,60*,10
Cc1cccc(NC(=O)c2sc3nc4c(c(-c5cccs5)c3c2N)CN(C)CC4)c1,-12,-54,110*,68*,-6
C#CCSC1=C(C#N)C(c2cccs2)C(C(=O)OCC)=C(C)N1 (stereo not given),8,-4,63*,16*,17
COc1ccc(NS(=O)(=O)c2ccc(N3CCCC3)c(NC(=S)Nc3ccc(SC(F)F)cc3)c2)cc1,40*,-3,-12,4,30
O=C(CCSc1ccccc1)NC1CCCCCC1,-4,-4,10,93*,-5
O=C(COc1cccc(Oc2ccccc2)c1)Nc1ccc(SC(F)F)cc1,-14,1,7,-1,5
CCCCCCCCCn1ccc(=N)cc1,-9,-10,0,-7,6
COC(=O)c1ccc(NC(=O)CN2CCN(CC#N)CC2)cc1,20,2,8,11,4
CCC(C(=O)N(C(C)C)C(C)C)c1ccccc1 (stereo not given),9,3,.,.,37*
CN(C)C(=O)c1ccc(NC(=O)COc2cccc(Oc3ccccc3)c2)cc1,-2,-5,23,57*,-6
CC1CCN(S(=O)(=O)c2ccc(S(=O)(=O)N3CCCC3)cc2)CC1,8,5,6,-2,-7
COC(=O)CCC(=O)OC1(C)C(=O)C=C2C=C3CCCN3C=C2C1=O (stereo not given),-7,1,107*,60*,6
O=C(NCCc1ccc(F)cc1)C1CCN(C(=O)Nc2ccccc2)CC1,7,-1,.,.,1
O=C(CSc1n[nH]c(=O)[nH]c1=O)Nc1ccc2c(c1)C(=O)c1ccccc1C2=O,13,4,98*,75*,11
SMILES,PABP1 MLLE inh,MT1-MMP act inh,eIF4H inh,PABP FP inh,SKN-1 block
O=[N+]([O-])c1cccc(-c2noc(-c3ccco3)n2)c1,-3,2,1,4,53*
COc1ccc(NC(=O)COC(=O)CCc2ccc(S(=O)(=O)N3CCOCC3)cc2)cc1OC,-9,0,.,.,3
CCCS(=O)(=O)N1CCC(C(=O)NCc2cccnc2)CC1,0,6,-3,7,52*
C/C(=N\Nc1ncnc2sc(C)c(C)c12)c1ccccn1,-8,-76,?,53*,11
O=C(O)c1ccccc1-c1ccc(/C=c2\sc3nc4cc(Br)cnc4n3c2=O)o1,-125,-52,77*,51*,2
Cc1cc2cc(CNC(=O)Cc3ccc([N+](=O)[O-])cc3)ccc2[nH]1,9,7,8,-3,13
CN(CC(=O)Nc1ccc(Cl)c(C(F)(F)F)c1)C(=O)/C=C/c1cccs1,5,1,.,.,-2
C/C=C/c1ccc(OCCCCNCc2ccco2)c(OC)c1,1,4,8.0*,84*,-5
Cc1cc(C)c2c(c1)-c1c(ssc1=S)C(C)(C)N2C(=O)CSc1nncn1C,13,-16,-7,-2,18
CCC(C)NC(=O)CN1c2cccc3cccc(c23)S1(=O)=O (stereo not given),8,2,10,14,-7
O=C(O)c1ccccc1/C=N/NC(=O)c1cc(-c2ccco2)nc2ccccc12,-25,-1,82*,76*,-1
CC(C(=O)Nc1ccc(Cl)cc1Cl)N1C(=O)NC2(CCCC2)C1=O (stereo not given),-4,2,-15,5,6
CCOc1cccc(=O)c2c(C)n(CC(=O)c3ccccc3)c(C)c12,-27,-10,52,39,19
C=CCOc1ccc(C2=NOC(C(=O)Nc3ccc4c(c3)OCCO4)C2)cc1OC (stereo not given),3,0,-12,-2,6
O=[N+]([O-])c1cccc(C(=S)N2CCN(c3ccccc3F)CC2)c1,46*,2,12,0,20
O=C(CN1C(=O)NC2(CCCCCC2)C1=O)N1CCCCC1,-15,1,.,.,2
O=C(Nc1cccc(Cl)c1)c1ccccc1,1,-1,.,.,4
Cc1ccc2nc(-c3cccc(S(=O)(=O)N(C)C)c3)cn2c1,-3,1,-8,-1,1
CNC(=O)C1CC(=O)N(c2ccc(OCC(=O)NCc3ccccc3)cc2)C1 (stereo not given),17,4,-2,8,21
O=Cc1ccc(O)cc1O,-4,-2,-4,-4,1
O=C1/C(=C/C=C/c2ccco2)SC(=S)N1NS(=O)(=O)c1ccccc1,-2,-7,89*,89*,18
O=[N+]([O-])c1ccc2nc(N3CCCC3)sc2c1,-87,2,34,50*,39*
COc1ccc(CCNC(=O)CC2SC(=NCc3ccccc3)NC2=O)cc1 (stereo not given),-79,3,12,31,3
CCn1c(SCc2ccc(Cl)c(Cl)c2)nnc1C(C)NC(=O)c1ccc(OC)cc1 (stereo not given),-1,-3,+,57*,6
Cc1ccc(NC(=O)CN(C)CC(=O)Nc2ccccc2C#N)cc1,15,0,+,60,-9
